# In ChEMBL document CHEMBL4308835, “Fluorine-Substituted Pyrrolo[2,3- d]Pyrimidine Analogues with Tumor Targeting via Cellular Uptake by Folate Receptor α and the Proton-Coupled Folate Transporter and Inhibition of de Novo Purine Nucleotide Biosynthesis” (J Med Chem, 2018):
# Activity calls are given as the source filed them. No cut-off for these calls is given here.
# Key:
# IGROV-1 [1] = experiment: Antiproliferative activity against human IGROV1 cells harboring non targeted control shRNA sequence after 96 hrs by Cell-Titer Blue assay; assay type: functional, cell-based; settings: IGROV-1, 96 h
# IGROV-1 [2] = experiment: Antiproliferative activity against FRalpha […] human IGROV1 KD4 cells after 96 hrs by Cell-Titer Blue assay; assay type: functional, cell-based; settings: IGROV-1, 96 h
# [3] = Antiproliferative activity in Chinese hamster R2 cells deficient in RFC, PCFT, and FRalpha assessed as reduction in cell growth after 96 hrs by Cell-Titer Blue assay; assay type: cell-based; settings: Cricetulus griseus, R2, 96 h
# [4] = biological target: T1, Proton-coupled folate transporter (Homo sapiens) (UniProt Q96NT5); experiment: Inhibition of human PCFT expressed in Chinese hamster R2/PCFT4 cells assessed as reduction in [3H]MTX uptake at pH 5.5 at 1 uM measured over 2 mins relative to control; assay type: cell-based
# T1 sequence (whole entry): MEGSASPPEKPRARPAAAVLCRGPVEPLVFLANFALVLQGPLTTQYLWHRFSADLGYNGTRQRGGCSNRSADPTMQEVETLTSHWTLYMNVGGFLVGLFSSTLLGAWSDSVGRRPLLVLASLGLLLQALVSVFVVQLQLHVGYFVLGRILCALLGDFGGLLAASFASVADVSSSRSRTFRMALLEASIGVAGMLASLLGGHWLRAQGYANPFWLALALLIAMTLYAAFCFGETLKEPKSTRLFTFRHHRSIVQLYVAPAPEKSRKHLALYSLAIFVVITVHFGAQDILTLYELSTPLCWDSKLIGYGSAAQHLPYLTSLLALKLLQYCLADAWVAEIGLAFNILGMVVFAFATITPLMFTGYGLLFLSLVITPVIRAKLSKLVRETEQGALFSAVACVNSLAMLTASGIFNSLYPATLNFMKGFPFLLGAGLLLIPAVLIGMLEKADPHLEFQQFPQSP
# [5] = biological target: T2, Proton-coupled folate transporter (Homo sapiens, UniProt Q96NT5); experiment: Inhibition of human PCFT expressed in Chinese hamster R2/PCFT4 cells assessed as reduction in [3H]MTX uptake at pH 5.5 measured over 2 mins by Dixon plot analysis; assay type: cell-based
# T2 sequence (Q96NT5 whole entry): T1 sequence (whole entry)
# Method in brief: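 Competitor concentrations ranged from 0.05 to 0.5 μM. Ki was obtained by Dixon plot. Mean ± SE of four independent experiments.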
# [6] = biological target: T1, Proton-coupled folate transporter (Homo sapiens); experiment: Inhibition of human PCFT expressed in Chinese hamster R2/PCFT4 cells assessed as reduction in [3H]MTX uptake at pH 5.5 at 10 uM measured over 2 mins relative to control; assay type: cell-based
# A2780 = experiment: Antiproliferative activity against human A2780 cells after 96 hrs by Cell-Titer Blue assay; assay type: functional, cell-based; settings: A2780, 96 h
# [7] = biological target: T1, Proton-coupled folate transporter (Homo sapiens); experiment: Inhibition of human PCFT expressed in Chinese hamster R2/PCFT4 cells assessed as reduction in [3H]MTX uptake at pH 5.5 at 1 to 10 uM measured over 2 mins; assay type: cell-based
# [8] = biological target: T3, Trifunctional purine biosynthetic protein adenosine-3 (Homo sapiens, UniProt P22102); experiment: Inhibition of GARFTase in human IGROV1 cells assessed as decrease in incorporation of [14C(U)glycine into [14C]formyl GAR formation after 24 hrs; assay type: cell-based
# T3 sequence (P22102 whole entry): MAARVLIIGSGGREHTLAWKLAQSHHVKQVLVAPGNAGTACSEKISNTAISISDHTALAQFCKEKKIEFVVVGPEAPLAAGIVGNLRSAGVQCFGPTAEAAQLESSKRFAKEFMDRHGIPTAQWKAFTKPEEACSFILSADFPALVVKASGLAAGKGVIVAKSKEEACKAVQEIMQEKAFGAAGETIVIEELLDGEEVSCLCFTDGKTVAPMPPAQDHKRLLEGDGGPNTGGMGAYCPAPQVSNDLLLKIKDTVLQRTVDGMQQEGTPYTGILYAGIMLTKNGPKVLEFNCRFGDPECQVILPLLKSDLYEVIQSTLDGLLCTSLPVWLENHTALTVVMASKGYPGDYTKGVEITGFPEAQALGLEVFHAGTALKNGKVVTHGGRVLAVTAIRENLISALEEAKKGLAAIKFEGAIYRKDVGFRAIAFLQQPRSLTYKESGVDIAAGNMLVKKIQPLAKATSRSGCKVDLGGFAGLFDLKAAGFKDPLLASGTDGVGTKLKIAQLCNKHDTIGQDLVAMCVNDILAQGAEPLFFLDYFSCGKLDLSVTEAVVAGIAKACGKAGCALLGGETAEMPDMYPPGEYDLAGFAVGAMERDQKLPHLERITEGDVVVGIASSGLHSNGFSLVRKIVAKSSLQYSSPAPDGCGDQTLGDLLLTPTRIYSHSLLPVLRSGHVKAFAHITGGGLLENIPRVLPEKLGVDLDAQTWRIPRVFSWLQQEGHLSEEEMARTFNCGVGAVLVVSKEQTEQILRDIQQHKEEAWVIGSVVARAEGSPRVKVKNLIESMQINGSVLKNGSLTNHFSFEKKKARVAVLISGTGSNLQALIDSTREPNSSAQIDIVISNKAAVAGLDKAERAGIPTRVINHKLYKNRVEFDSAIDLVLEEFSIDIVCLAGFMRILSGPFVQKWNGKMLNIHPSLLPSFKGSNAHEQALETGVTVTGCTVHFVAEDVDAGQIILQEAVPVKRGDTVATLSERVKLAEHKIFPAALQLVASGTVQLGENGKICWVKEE
# Homo sapiens [9] = organism: Homo sapiens; experiment: Selectivity ratio of IC50 for human RFC2 expressed in human HeLa R1-11 cells to IC50 for human FR2 expressed in human HeLa R1-11 cells; assay type: cell-based
# [10] = biological target: T4, Reduced folate transporter (Homo sapiens) (UniProt P41440); experiment: Inhibition of human RFC2 expressed in human HeLa R1-11 cells assessed as reduction in [3H]MTX uptake at pH 7.2 at 1 uM measured over 2 mins relative to control; assay type: cell-based
# T4 sequence (whole entry): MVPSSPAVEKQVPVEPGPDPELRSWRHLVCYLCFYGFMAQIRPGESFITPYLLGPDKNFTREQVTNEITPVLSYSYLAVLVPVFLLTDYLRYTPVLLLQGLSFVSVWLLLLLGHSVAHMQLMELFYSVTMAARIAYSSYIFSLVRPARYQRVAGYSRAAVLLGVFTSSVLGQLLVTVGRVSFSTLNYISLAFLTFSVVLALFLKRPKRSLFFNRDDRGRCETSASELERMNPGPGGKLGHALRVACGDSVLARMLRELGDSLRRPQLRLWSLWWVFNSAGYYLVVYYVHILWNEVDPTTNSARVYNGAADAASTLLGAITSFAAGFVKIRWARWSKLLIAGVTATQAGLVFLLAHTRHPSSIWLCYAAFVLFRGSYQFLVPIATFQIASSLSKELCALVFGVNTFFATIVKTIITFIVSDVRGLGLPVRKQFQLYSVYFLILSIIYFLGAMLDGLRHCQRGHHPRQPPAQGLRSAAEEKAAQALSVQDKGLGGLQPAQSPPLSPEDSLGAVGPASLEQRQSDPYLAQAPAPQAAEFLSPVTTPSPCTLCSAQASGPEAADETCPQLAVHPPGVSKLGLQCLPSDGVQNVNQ
# IGROV-1 [11] = experiment: Antiproliferative activity against wild type human IGROV1 cells after 96 hrs by Cell-Titer Blue assay; assay type: functional, cell-based; settings: IGROV-1, 96 h
# IGROV-1 [12] = experiment: Antiproliferative activity against FRalpha […] human IGROV1 KD10 cells after 96 hrs by Cell-Titer Blue assay; assay type: functional, cell-based; settings: IGROV-1, 96 h
# [13] = biological target: T4, Reduced folate transporter (Homo sapiens); experiment: Inhibition of human RFC2 expressed in human HeLa R1-11 cells assessed as reduction in [3H]MTX uptake at pH 7.2 at 10 uM measured over 2 mins relative to control; assay type: cell-based
# Homo sapiens [14] = organism: Homo sapiens; experiment: Selectivity ratio of IC50 for human RFC2 expressed in human HeLa R1-11 cells to IC50 for human PCFT4 expressed in human HeLa R1-11 cells; assay type: cell-based
# IGROV-1 [15] = experiment: Antiproliferative activity against human IGROV1 cells at 1 to 1000 nM in presence of 320 uM AICA after 96 hrs by Cell-Titer Blue assay; assay type: functional, cell-based
# Method in brief: (§1)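 IGROV1 cells, 2000/well, in folate-free RPMI 1640 with 10% dialyzed FBS, L-glutamine, 25 nM LCV. A range of drug concentrations was given with thymidine (10 μM), adenosine (60 μM) or AICA (320 μM) added. After 96 h, proliferation was measured by Cell-Titer Blue fluorescence. At least triplicate experiments.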
# [16] = Toxicity in NCR SCID mouse xenografted with human IGROV1 cells assessed as weight loss median nadir at 95 mg/kg, iv treated once daily for 4 days per week for 4 weeks starting from 3 days post implantation and measured after conclusion of therapy; assay type: organism-based; settings: in vivo
# Method in brief: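 Female ICR SCID mice, 10 weeks old, kept on a folate-deficient diet for 14 days before bilateral subcutaneous IGROV1 implants; a control cohort was fed folate-replete chow. Randomized at 5 mice/group. […] Tumors measured twice weekly; body weights recorded daily.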
# [17] = Toxicity in NCR SCID mouse xenografted with human IGROV1 cells assessed as weight loss median nadir at 95 mg/kg, iv treated once daily for 4 days per week for 4 weeks starting from 3 days post implantation and measured at day 14 post last dose relative to control; assay type: organism-based; settings: in vivo
# IGROV-1 [18] = experiment: Antiproliferative activity against human IGROV1 cells at 1 to 1000 nM in presence of 10 uM thymidine after 96 hrs by Cell-Titer Blue assay; assay type: functional, cell-based; method in brief: as §1
# [19] = Toxicity in NCR SCID mouse xenografted with human IGROV1 cells assessed as weight loss median nadir at 95 mg/kg, iv treated once daily for 4 days per week for 4 weeks starting from 3 days post implantation and measured at day 18 post last dose relative to control; assay type: organism-based; settings: in vivo
# IGROV-1 [20] = experiment: Antiproliferative activity against human IGROV1 cells at 1 to 1000 nM in presence of 60 uM adenosine after 96 hrs by Cell-Titer Blue assay; assay type: functional, cell-based; method in brief: as §1
# IGROV-1 [21] = experiment: Anticlonogenic activity against human IGROV1 cells incubated for 24 hrs followed by compound wash out and measured after 10 days by methylene blue staining-based assay; assay type: functional, cell-based
# Method in brief: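 IGROV1 cells plated in folate-free RPMI 1640 (pH 7.2), 10% dialyzed FBS, 25 nM LCV. After 24 h adherence, exposed to drug (0–20 μM) for 24 h at pH 6.8 (25 mM PIPES/25 mM HEPES). Washed, then grown drug-free at pH 7.2 (100 mM HEPES) with 25 nM LCV for up to 10 days at 37 °C. Colonies stained with methylene blue and counted electronically. Values normalized to vehicle controls. Triplicate experiments.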
# [22] = biological target: Folate receptor alpha (Homo sapiens) (UniProt P15328); experiment: Displacement of [3H]folic acid from human FRalpha expressed in Chinese hamster RT16 cells at 10 to 1000 nM after 15 mins; assay type: cell-based
# Folate receptor alpha (Homo sapiens), sequence (P15328 25-234 limits assumed): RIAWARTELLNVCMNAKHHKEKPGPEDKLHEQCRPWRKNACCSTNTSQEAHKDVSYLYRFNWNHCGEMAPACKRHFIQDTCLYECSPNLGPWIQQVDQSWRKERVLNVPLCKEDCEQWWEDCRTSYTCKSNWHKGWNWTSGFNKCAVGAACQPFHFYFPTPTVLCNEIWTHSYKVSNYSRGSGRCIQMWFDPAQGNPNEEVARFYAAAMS
# Method in brief: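 RT16 (FRα) or D4 (FRβ) CHO cells at ~80% confluence were washed with PBS at 4 °C, then with pH 3.5 acetate buffer to strip bound folate, then HEPES-buffered saline pH 7.4. Cells were incubated with 50 nM [³H]folic acid plus competitor (10–1000 nM) for 15 min at 4 °C, washed, and solubilized in NaOH. Bound radioactivity was normalized to protein.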
SMILES,IC50 (IGROV-1 [1]) [µM],IC50 (IGROV-1 [2]) [µM],IC50 [3] [µM],inhibition [4] [%],Ki [5] [µM],inhibition [6] [%],IC50 (A2780) [µM],inhibition [7],inhibition [10],IC50 (IGROV-1 [11]) [µM],IC50 (IGROV-1 [12]) [µM],inhibition [13],also measured
Nc1nc2[nH]c(CCCc3ccc(C(=O)N[C@@H](CCC(=O)O)C(=O)O)c(F)c3)cc2c(=O)[nH]1,0.00114,0.041,0.14,60 to 85,0.26,90 to 95,0.00214,Active,inactive,0.00167,0.0192,inactive,IC50 [8]: 0.001 to 0.0025 µM; Ratio IC50 (Homo sapiens [9]): 97; Ratio IC50 (Homo sapiens [14]): 92
Nc1nc2[nH]c(CCCCc3csc(C(=O)N[C@@H](CCC(=O)O)C(=O)O)c3F)cc2c(=O)[nH]1,0.00179,0.138,> 1,60 to 85,0.25,90 to 95,0.00311,Active,inactive,0.0019,0.0669,inactive,Activity (IGROV-1 [15]): inactive; Activity [16]: Non-Toxic; Activity [17]: 15.7%; Activity (IGROV-1 [18]): Active; Activity [19]: 12.1%; Activity (IGROV-1 [20]): inactive; IC50 (IGROV-1 [21]): 0.2 µM; inhibition [22]: Active
